Screening data: PubChem, Johns Hopkins Ion Channel Center
RGS4 block: inhibitors of human RGS4; HEK293 M3R/RGS4 inducible, Fluo-4 calcium flux; stronger effect = higher value; triggered by carbachol at its EC20; hit rate 0.45% among 310,000; P49798; AID 463165; B-score at 10 µM;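 active = B-score, a plate-corrected calcium signal, over three deviations above library mean, with baseline fluorescence within five deviations of library mean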;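 note: RGS4 expression induced by doxycycline in cells with stable M3 receptor; B-score is computed from the integrated fluorescence ratio over baseline after carbachol; higher B-score means a larger calcium signal and so more RGS4 inhibition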
Target sequence (P49798 whole entry, looked up): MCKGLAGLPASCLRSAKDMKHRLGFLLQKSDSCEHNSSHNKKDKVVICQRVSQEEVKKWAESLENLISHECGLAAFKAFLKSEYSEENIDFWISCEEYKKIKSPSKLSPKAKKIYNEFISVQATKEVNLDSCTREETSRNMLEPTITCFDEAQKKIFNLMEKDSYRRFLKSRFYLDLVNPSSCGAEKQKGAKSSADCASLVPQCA
MrgX1 agonist: activates human MrgX1 receptor signaling; hit rate 0.44% among 310,000; B-score at 10 µM; MrgX1-HEK293 cells, Fluo-4 calcium fluorescence, agonist mode; stronger effect = higher value; AID 588627;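 active = calcium response B-score plate-corrected fluorescence ratio at least 3 library SD, with starting fluorescence B-score inside 5 SD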
Target sequence (Q96LB2 whole entry, looked up): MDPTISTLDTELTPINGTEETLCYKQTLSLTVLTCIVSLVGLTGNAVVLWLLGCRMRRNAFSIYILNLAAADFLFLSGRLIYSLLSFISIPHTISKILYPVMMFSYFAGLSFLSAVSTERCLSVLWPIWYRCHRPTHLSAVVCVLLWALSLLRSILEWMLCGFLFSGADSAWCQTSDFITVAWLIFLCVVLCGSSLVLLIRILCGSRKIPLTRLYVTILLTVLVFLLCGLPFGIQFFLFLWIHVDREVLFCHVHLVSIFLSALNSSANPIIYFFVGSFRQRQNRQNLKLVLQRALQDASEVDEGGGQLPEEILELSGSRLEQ
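System: HEK293 cells stably expressing human MrgX1 receptor; Dosing: test compound in the initial addition of three; Schedule: overnight plating, then 30 min 37 °C plus 30 min room-temperature dye loading; Detection: kinetic calcium dye fluorescence, Fluo-4 NW; Controls: per-plate positive and negative controls for Z′ factor.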
MrgX1 antag: human MrgX1 receptor antagonism, primary screen; AID 588676; Q96LB2; hit rate 1.3% among 310,000; B-score at 10 µM; MRGX1-HEK293 calcium flux, Fluo-4, BAM8-22 antagonism; stronger effect = lower value;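 active = calcium-response B-score plate-corrected more than 3 library SD below zero, starting fluorescence within 5 deviations, no agonist response on first addition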;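 note: peak minus trough fluorescence over baseline after final BAM8-22 challenge near maximal dose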
MrgX1 allo act: allosterically activates human MrgX1 receptor signaling; Q96LB2; MrgX1-HEK293, Fluo-4 calcium flux, FDSS; stronger effect = higher value; B-score at 10 µM; hit rate 0.63% among 310,000; AID 588675;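 active = plate-corrected calcium response at least 3 library SD above typical, normal starting fluorescence, not activating the receptor alone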;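 note: compound read alongside a low EC10 to EC30 dose of BAM8-22 agonist; peak minus trough fluorescence over baseline measured at the second addition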
RGS4 pot: RGS4 potentiation or activation; HEK293 M3R/inducible RGS4, carbachol calcium flux Fluo4; stronger effect = lower value; B-score at 10 µM; hit rate 0.92% among 310,000; AID 463111;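 active = B-score of the integrated calcium signal more than 4 SD below the library mean, with starting fluorescence not abnormally high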;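 note: negative B-score means reduced calcium response which marks RGS4 activation or potentiation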
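Material: M3R-expressing HEK293 line, RGS4 induced by doxycycline | Schedule: Overnight RGS4 induction, 30 min dye load 37 °C, 20 min compound RT | Measured by: Fluo4 fluorescence kinetic imaging of calcium | Read-out: Integrated calcium ratio converted to B score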
Each line names hits and unclear results; the compound was inactive in the other large screens; ! = not active in a repeat. The list is not random: actives were taken first. Their share in the collection is about 3.5%.

C#CCOCCOCCOCCNc1nc(N2CCN(C(=O)CCCCCCCCCCNC(=O)[C@H](CCCCN)n3cc(C[C@@H](C)CC)nn3)CC2)nc(N2CCN(C(=O)CCCCCCCCCCNC(=O)[C@H](CCCN=C(N)N)n3cc(C[C@@H](C)CC)nn3)CC2)n1	MrgX1 agonist 35 (no result: RGS4 block, RGS4 pot)
N#C/C(=C/c1ccc(C(=O)O)cc1)C(=O)Nc1ccccc1	none
COc1ccc(S(=O)(=O)N2CCC(C(=O)N(CC(C)C)C3CCS(=O)(=O)C3)CC2)cc1OC (configuration not stated)	none
Cc1cc(Sc2nc(NC(C)C)nc(NC(C)C)n2)nc(Cl)n1	none
CCCN=C1N/C(=C\c2ccco2)C(=O)N1c1ccccc1	none
CC(C(=O)N1CCc2ccccc21)N1CCN(c2cccc(C(F)(F)F)c2)CC1 (configuration not stated)	none
Cc1onc(-c2ccccc2)c1C(=O)NC(=S)NNC(=O)c1ccco1	MrgX1 agonist 60
Cc1cccc(C(=O)NC(=S)NNC(=O)c2ccc(Cl)cc2)c1	MrgX1 allo act 18
CC(C)(C)C(=O)/C(=C\c1ccc([N+](=O)[O-])cc1)n1cncn1	RGS4 block 14.3, MrgX1 agonist 34.5
NCCCC(=O)N1c2ccccc2Sc2ccccc21	RGS4 pot -7.03
Cc1cc(O)c(C(C[N+](=O)[O-])c2ccc(Cl)cc2Cl)c(=O)o1 (configuration not stated)	none
CC(=O)C1=C(O)C(=O)N(c2ccc(Br)cn2)C1c1ccc(Br)cc1 (configuration not stated)	none
CNC(=O)c1ccc(NC(=O)Cc2ccc(S(=O)(=O)N3CCOCC3)s2)cc1	none
COC(=O)c1ccc(OC)c(CSc2nnc(COc3ccccc3)o2)c1	none
COC(=O)CC1=NN(c2nc3ccccc3s2)C(=O)/C1=C/N(C)C	MrgX1 allo act 15
COc1ccc(-c2csc(NC(=O)CSc3n[nH]c(C)n3)n2)cc1	MrgX1 allo act 6.86
CCN(CC1CCCN(CCc2cccc(OC)c2)C1)C(=O)c1ccc(COC)o1 (configuration not stated)	none
CCOC(=O)c1sc2nc(C)nc(N3CCCCC3C)c2c1C (configuration not stated)	RGS4 pot -7.3
COc1ccc(NC(=O)c2ccc(-n3cncn3)c([N+](=O)[O-])c2)cc1OC	none
Cc1c(CCC(=O)NCCCCCC(=O)O)c(=O)oc2c(C)c3oc4c(c3cc12)CCCC4	none
C=C(C)COc1ccc(-c2nc(N)ncc2Oc2ccccc2OC)c(O)c1	none (no result: RGS4 block, RGS4 pot)
COC(=O)CN(c1nc(C)c(Br)c(OC)n1)S(=O)(=O)c1ccccc1	none
COc1cc(/C=C2/C(=N)N3C(=NC2=O)SN=C3S(=O)(=O)C(C)C)ccc1OS(=O)(=O)c1ccccc1	MrgX1 allo act 13
CC(=O)C1C(c2ccccc2OC(F)F)NC(=O)NC1(O)C(F)(F)F (configuration not stated)	none
COc1cccc(NC(=O)c2cc3ccccc3o/c2=N\O)c1	MrgX1 agonist 27
CC(/C=C1\NC(=S)NC1=O)=C\c1ccccc1	MrgX1 antag -5.1
CC(C)CC(=O)O/N=C1\C(=O)N(Cc2ccc(Cl)cc2)c2ccc([N+](=O)[O-])cc21	RGS4 block 6.4
COC(=O)/C=C/c1cc(F)ccc1S(=O)(=O)NC(C)(C)C	none
Cn1c(SCC(=O)c2c(N)n(C)c(=O)n(C)c2=O)nnc1-c1ccccc1	none
COc1ccc(C(=O)NNC(=S)NC(=O)c2ccc(Cl)cc2)cc1	MrgX1 agonist 122, RGS4 pot -8
Cc1nc(NCCc2ccc(F)cc2)c(C#N)c(C)c1[N+](=O)[O-]	MrgX1 agonist 38
O=S(=O)(Nc1ccc2c(c1)OCCO2)c1cccs1	MrgX1 antag -4.6
COc1cc(OC)c(NC(=S)Nc2cc(Cl)cc(Cl)c2)cc1Cl	MrgX1 antag -4.7
CN1CCN(C(=O)c2ccccc2Nc2ccc(SC(F)F)cc2)CC1	none
Cc1cc(C)n2nc(C(=O)OCC(=O)c3c[nH]c4ccccc34)nc2n1	MrgX1 antag -5.5
Cc1ccc(/C=N/NC(=O)c2cccc(S(=O)(=O)Nc3ccccc3Cl)c2)s1	MrgX1 allo act 11
C#CCOCCOCCOCCNc1nc(N2CCN(C(=O)CCCCCCCCCCNC(=O)[C@@H](CCC(=O)O)n3cc(CCCCCN)nn3)CC2)nc(N2CCN(C(=O)CCCCCCCCCCNC(=O)[C@H](CO)n3cc(CCCCCN)nn3)CC2)n1	none (no result: RGS4 block, RGS4 pot)
O=C(Nn1cnc2ccccc2c1=O)C1CCCCC1	MrgX1 antag -7.53
N#C/C(=C/c1cn(CC(=O)O)c2ccccc12)C(=O)NCc1ccccc1	none
Cc1oc2c(cc(NS(=O)(=O)c3ccc(C(C)C)cc3)c3ccccc32)c1C(=O)O	RGS4 pot -8.6
COc1ccc(Cl)cc1NC(=O)CCc1nnc2ccc(N3CCC4(CC3)OCCO4)nn12	none
NC(=NCCCCCCN=C(N)/N=C(\N)Nc1ccc(Cl)cc1)/N=C(\N)Nc1ccc(Cl)cc1	MrgX1 antag -5.7
O=C1CCCCCCC1Sc1ccccc1[N+](=O)[O-] (configuration not stated)	MrgX1 allo act 15
C/C(=N\OCc1nc2ccccc2c(=O)n1/N=C/c1cc(C)cc([N+](=O)[O-])c1O)c1ccccc1	none
Cc1cc(C)cc(-n2c(C)cc(/C=N/NC(=O)CSc3ncccn3)c2C)c1	RGS4 pot -8.35
Cc1ccc(C2CC(=O)NC(SCc3ccccc3)=C2C#N)o1 (configuration not stated)	MrgX1 agonist 30
COc1ccc2c(=O)c(-c3ccccc3C)c(C)oc2c1	MrgX1 allo act 9.3
COC(=O)c1cc2ccsc2n1Cc1nc(-c2ccc(Cl)cc2)oc1C	none
O=C1/C(=C/c2ccccn2)SC(=S)N1NS(=O)(=O)c1ccccc1	MrgX1 antag -5.3, MrgX1 allo act 8.9
O=C(NCc1ccc2c(c1)OCO2)c1ccc(Br)cc1	none
COCCN(CCOC)c1nc(-c2ccc(Cl)cc2)nc2ccccc12	RGS4 pot -7.3
O=C(Nc1cccc(C(F)(F)F)c1)/C(=C/c1ccco1)NC(=O)c1cccs1	none
CC(C)Oc1cccc(-c2cc(C(=O)N3CCN(c4ncccn4)CC3)c3ccccc3n2)c1	RGS4 pot -7.4
Cc1nn(Cc2ccccc2)c(Cl)c1/C=C/C(=O)OCC(=O)NC(C)C(C)C (configuration not stated)	none
COc1cc(C(=O)C(=O)c2ccc(O)c(OC)c2)ccc1O	none
COc1ccc(OC)c(NC(=O)c2cc(-c3cc(Cl)ccc3O)n[nH]2)c1	none
C=CCN1CN(S(=O)(=O)c2cccc(Cl)c2)c2nc3ccccc3nc21	none
Cc1nn(C)c(C(=O)N/N=C/c2ccccc2)c1[N+](=O)[O-]	RGS4 pot -9.9
COc1ccc(NC(=O)c2ccco2)c(NC(=O)c2ccc([N+](=O)[O-])cc2)c1	none
Cc1ccc(C(=O)OCC(=O)c2c[nH]c3ccccc23)cc1	none
O=C(NC(=S)NNC(=O)c1ccccc1O)c1ccc([N+](=O)[O-])cc1	none
COc1ccc(C(=O)N2c3ccccc3C=CC2C#N)cc1 (configuration not stated)	RGS4 pot -7.4
Oc1cccc(C(Nc2nccs2)c2ccc3cccnc3c2O)c1 (configuration not stated)	RGS4 pot -7.02
